Experiments:
[1] = molecular target: Monoamine transporters; serotonin & dopamine (Rattus norvegicus) (UniProt P31652+P23977); assay: Selectivity ratio for DAT binding compared to 5-HTT binding.; format: protein assay
[2] = molecular target: Sodium-dependent serotonin transporter (Rattus norvegicus, UniProt P31652); assay: Inhibition of [3H]citalopram binding to Serotonin transporter (5-HTT) in rat cortical tissue.
In short: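 Rat cortical P2 fraction homogenized in 16 volumes of ice-cold 25 mM sodium phosphate, pH 7.7. [3H]citalopram at 2 nM final; 1 µM clomipramine defines nonspecific binding. Usually seven drug concentrations, triplicates, organic solvent ≤0.3 vol %. Incubated 3 h at 0 °C, then filtered on PEI-soaked glass fibre and counted. IC50 and Hill coefficients from dose-response curves.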

[3] = molecular target: T1, Sodium-dependent dopamine transporter (Rattus norvegicus, UniProt P23977); assay: Inhibition of [3H]WIN-35428 binding to the cocaine binding site on the dopamine transporter (DAT) in synaptosomal membrane preparations from rat striatal tissue.; format: cell membranes, Striatum
[4] = molecular target: Sodium-dependent serotonin transporter (Rattus norvegicus) (UniProt P31652); assay: Inhibition of [3H]citalopram binding to Serotonin transporter (5-HTT) in rat cortical tissue […]; settings: 10 uM
In short: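 Rat cortical P2 membranes in 25 mM sodium phosphate, pH 7.7; 1 µM clomipramine defines nonspecific binding. Incubated 3 h at 0 °C, then rapid filtration on PEI-presoaked filters and radioactivity counting.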

[5] = molecular target: T1, Sodium-dependent dopamine transporter; assay: Inhibition of [3H]DA uptake at DAT in rat striatal synaptosomes.

Sequence of Sodium-dependent serotonin transporter (Rattus norvegicus) (P31652 whole entry): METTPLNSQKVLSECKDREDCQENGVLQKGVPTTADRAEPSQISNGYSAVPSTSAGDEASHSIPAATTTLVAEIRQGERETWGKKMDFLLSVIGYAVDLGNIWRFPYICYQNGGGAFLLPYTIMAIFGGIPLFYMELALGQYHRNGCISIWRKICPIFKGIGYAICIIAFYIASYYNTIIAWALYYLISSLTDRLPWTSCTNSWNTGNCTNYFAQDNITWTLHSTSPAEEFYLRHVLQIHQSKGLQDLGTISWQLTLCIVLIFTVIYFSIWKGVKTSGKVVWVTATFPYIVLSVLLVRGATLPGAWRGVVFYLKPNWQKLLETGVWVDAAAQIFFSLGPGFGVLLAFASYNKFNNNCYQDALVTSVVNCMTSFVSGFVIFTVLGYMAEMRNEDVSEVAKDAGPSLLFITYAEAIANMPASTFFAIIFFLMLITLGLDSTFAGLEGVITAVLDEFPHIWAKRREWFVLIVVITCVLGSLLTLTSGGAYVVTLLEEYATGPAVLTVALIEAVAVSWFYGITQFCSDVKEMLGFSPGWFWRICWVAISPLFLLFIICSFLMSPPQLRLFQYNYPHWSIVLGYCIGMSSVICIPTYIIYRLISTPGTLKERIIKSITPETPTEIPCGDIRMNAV
Sequence of Sodium-dependent serotonin transporter (P31652 whole entry): as above
T1 sequence (P23977 whole entry): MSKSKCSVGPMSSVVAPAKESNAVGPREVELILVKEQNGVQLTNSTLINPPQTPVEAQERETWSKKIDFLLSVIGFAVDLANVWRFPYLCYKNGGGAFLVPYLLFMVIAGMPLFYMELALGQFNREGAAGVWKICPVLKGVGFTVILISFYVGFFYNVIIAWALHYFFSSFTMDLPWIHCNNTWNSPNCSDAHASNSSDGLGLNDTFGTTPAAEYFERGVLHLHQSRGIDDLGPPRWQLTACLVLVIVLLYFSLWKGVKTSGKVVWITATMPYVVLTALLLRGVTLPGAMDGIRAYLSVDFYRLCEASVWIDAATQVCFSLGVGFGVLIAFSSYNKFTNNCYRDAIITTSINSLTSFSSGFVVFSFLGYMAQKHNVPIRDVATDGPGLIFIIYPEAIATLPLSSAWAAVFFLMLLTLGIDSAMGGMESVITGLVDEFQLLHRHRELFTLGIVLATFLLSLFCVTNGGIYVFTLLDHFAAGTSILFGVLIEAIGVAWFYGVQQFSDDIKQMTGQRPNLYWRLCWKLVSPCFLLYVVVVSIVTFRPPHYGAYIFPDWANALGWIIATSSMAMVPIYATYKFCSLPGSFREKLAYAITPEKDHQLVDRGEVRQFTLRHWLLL
Sequence of Monoamine transporters; serotonin & dopamine (Rattus norvegicus) (P23977 whole entry, looked up): as the sequence (P23977 whole entry) above
Sequence of Monoamine transporters; serotonin & dopamine (Rattus norvegicus) (P31652 whole entry, looked up): as the sequence (P31652 whole entry) above

Q: Which results are given for `c1ccc(CN2CC3CCC(C3)C2)cc1`?
A: Selectivity ratio [1]: > 0.41; IC50 [2]: > 10 µM; IC50 [3]: 24.3 µM; inhibition [4]: 24.4%; IC50 [5]: 35.7 µM

Q: What does the source list for `CN1CC2CCC(C1)C2c1ccccc1` (stereo unspecified)?
A: Selectivity ratio [1]: 5.1; IC50 [2]: 1.85 µM; IC50 [3]: 0.36 µM; IC50 [5]: 1.04 µM

Q: What does the source list for `CN1CC2CCC(C1)C2c1ccc(Cl)cc1` (stereo unspecified)?
A: Selectivity ratio [1]: 0.81; IC50 [2]: 0.22 µM; IC50 [5]: 0.926 µM

Q: How did the Selectivity ratio [1] turn out when `c1ccc(C2C3CCC2CNC3)cc1` (stereo unspecified) was run?
A: 16

Q: What about the IC50 [2] of the same molecule?
A: 4 µM

Q: And the IC50 [3]?
A: 0.258 µM

Q: And the IC50 [5]?
A: 0.893 µM

Q: How did the Selectivity ratio [1] turn out when `c1ccc(CN2CC3CCC(C2)C3OC(c2ccccc2)c2ccccc2)cc1` (stereo in doubt; 17b) [listing 1 of 2 here] was run?
A: > 18

Q: What about the inhibition [4] of the same molecule?
A: 29.8%

Q: With `OC1(c2ccccc2)C2CCC1CN(Cc1ccccc1)C2` (stereo unspecified) as the molecule, how does the Selectivity ratio [1] read?
A: 0.17

Q: What about the IC50 [2] of the same molecule?
A: 3.06 µM

Q: What about the IC50 [3] of the same molecule?
A: 17.5 µM

Q: And the IC50 [5]?
A: 27.1 µM

Q: `OC1C2CCC1CN(Cc1ccccc1)C2` (stereo unspecified) was tested. Which Selectivity ratio [1] did it give?
A: > 0.45

Q: And the IC50 [2]?
A: > 10 µM

Q: What about the IC50 [3] of the same molecule?
A: 22.1 µM

Q: What about the inhibition [4] of the same molecule?
A: 23.8%

Q: What about the IC50 [5] of the same molecule?
A: 45 µM

Q: Which IC50 [2] does the source give for `c1ccc(CN2CC3CCC(C2)C3c2ccccc2)cc1` (stereo in doubt; 14) [3-BENZYL-8-PHENYL-3-AZA-BICYCLO[3.2.1]OCTANE (STEREOISOMERIC MIX)] here?
A: 3.88 µM

Q: And the IC50 [3]?
A: 0.785 µM

Q: And the IC50 [5]?
A: 4.45 µM

Q: Which results are given for `c1ccc(CN2CC3CCC(C2)C3OC(c2ccccc2)c2ccccc2)cc1` (stereo in doubt; 17a) [listing 1 of 2 here]?
A: Selectivity ratio [1]: 27; inhibition [4]: 61%

Q: `c1ccc(CN2CC3CCC(C2)C3c2ccccc2)cc1` (stereo in doubt; 14) was tested. Which Selectivity ratio [1] did it give?
A: 4.9

Q: `OC1(c2ccc(Cl)cc2)C2CCC1CN(Cc1ccccc1)C2` (stereo unspecified) was tested. Which Selectivity ratio [1] did it give?
A: 0.66

Q: And the IC50 [2]?
A: 0.997 µM

Q: And the IC50 [3]?
A: 1.51 µM

Q: What about the IC50 [5] of the same molecule?
A: 2.63 µM

Q: What does the source list for `Clc1ccc(C2C3CCC2CN(Cc2ccccc2)C3)cc1` (stereo unspecified)?
A: Selectivity ratio [1]: 4.2; IC50 [2]: 0.402 µM; IC50 [3]: 0.0955 µM; IC50 [5]: 0.601 µM

Q: With `c1ccc(CN2CC3CCC(C2)C3c2ccccc2)cc1` (stereo in doubt; 8a) as the molecule, how does the Selectivity ratio [1] read?
A: 14.8

Q: `c1ccc(CN2CC3CCC(C2)C3c2ccccc2)cc1` (stereo in doubt; 8a) [3-BENZYL-8-PHENYL-3-AZA-BICYCLO[3.2.1]OCTANE (STEREOISOMERIC MIX)] was tested. Which IC50 [2] did it give?
A: 3.46 µM

Q: What about the IC50 [3] of the same molecule?
A: 0.234 µM

Q: And the IC50 [5]?
A: 0.309 µM

Q: Which results are given for `OC1(c2ccccc2)C2CCC1CNC2` (stereo unspecified)?
A: inhibition [4]: 46.2%; IC50 [5]: 8.48 µM

Q: Which results are given for `CN1CC2CCC(C1)C2(O)c1ccccc1` (stereo unspecified)?
A: Selectivity ratio [1]: > 1; IC50 [2]: > 10 µM; IC50 [3]: 10.1 µM; inhibition [4]: 27.8%; IC50 [5]: 9.77 µM

Q: With `Clc1ccc(C2C3CCC2CNC3)cc1` (stereo unspecified) as the molecule, how does the Selectivity ratio [1] read?
A: 4.4

Q: What about the IC50 [2] of the same molecule?
A: 0.363 µM

Q: And the IC50 [3]?
A: 0.0815 µM

Q: And the IC50 [5]?
A: 0.478 µM

Q: What does the source list for `c1ccc(CN2CC3CCC(C2)C3OC(c2ccccc2)c2ccccc2)cc1` (stereo in doubt; 17a) [listing 2 of 2 here]?
A: IC50 [2]: 10 µM; IC50 [3]: 0.363 µM; IC50 [5]: 0.735 µM

Q: For `BrC1C2CCC1CN(Cc1ccccc1)C2` (stereo unspecified), which Selectivity ratio [1] is on record?
A: > 2.2

Q: What about the IC50 [2] of the same molecule?
A: > 10 µM

Q: And the inhibition [4]?
A: 30.4%

Q: And the IC50 [5]?
A: 8.64 µM

Q: `c1ccc(CN2CC3CCC(C2)C3OC(c2ccccc2)c2ccccc2)cc1` (stereo in doubt; 17b) [listing 2 of 2 here] was tested. Which IC50 [2] did it give?
A: > 10 µM

Q: And the IC50 [3]?
A: 0.536 µM

Q: And the IC50 [5]?
A: 1.98 µM

From ChEMBL document CHEMBL1136760 (J Med Chem, 2003)
